Read-outs that look alike come from different tables or passages of the source. Values belong to the compound of their own block, whether it stands above or below them.
Experiments:
[1] = by 5 h; cited from earlier work
hexokinase = conditions: cited from earlier work
glucose dehydrogenase = conditions: enzyme derived from rat liver; cited from earlier work
[2] = Urinary excretion of radioactivity; assay type: in vivo, Sprague-Dawley rats; conditions: by 24 h, 3H radioactivity
Method in brief: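 Rats under isoflurane received 74 kBq (2 μCi) [1-³H]6FDG by tail vein and were handled as in the ¹⁸F study: recovery in a metabolic cage for the later time points. Urine radioactivity was counted directly and expressed as a percentage of injected radioactivity at 1, 6 and 24 h.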

[3] = assay type: in vivo, Sprague-Dawley rats
[4] = assay type: in vivo, Sprague-Dawley rats; conditions: 1 h biodistribution time
[5] = HPLC quantification of neutral radioactivity; assay type: in vivo, Sprague-Dawley rats
[6] = assay type: in vivo, Sprague-Dawley rats; conditions: liver
Method in brief: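 Rats under 2% isoflurane in oxygen received the tracer by tail vein: about 37 MBq (1 mCi) for the 1 h point and 370 MBq (10 mCi) for 6 h. Tissues were homogenised in 8 mL/g ice-cold ethanol:PBS:water (65:10:25) and spun 15 min at 23,500 × g, 4 °C. The methanol-water extract was dried, taken up in water and run on formate-form AG 1-X8 anion exchange, eluting with water then formic acid. Columns were counted afterwards.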

[7] = intact rats, without phlorizin (SGLT inhibitor) pre-treatment; cited from earlier work
[8] = assay type: in vivo, Sprague-Dawley rats; conditions: average of all tissues, 1 h after i.v. injection

Compound: CO[C@@H]([C@H](O)[C@H](O)CO)[C@@H](O)C=O [3OMG, 3-O-methyl-glucose, reference compound]
urinary excretion [1]: 50%
phosphorylation by hexokinase in vitro (hexokinase): can be phosphorylated

Compound: C[C@@H](O)[C@@H](O)[C@H](O)[C@@H](O)C=O [6-deoxy-D-glucose]
activity of glucose dehydrogenase on substrate (glucose dehydrogenase): same activity

urinary excretion of radioactivity, percentage of injected radioactivity [2]: less than 8%
Compound: O=C[C@H](O)[C@@H](O)[C@H](O)[C@H](O)CF [6FDG, 6-fluoro-6-deoxy-D-glucose]
activity of glucose dehydrogenase on substrate (glucose dehydrogenase): same activity
phosphorylation by hexokinase in vitro (hexokinase; preliminary evaluation): lack of its phosphorylation

Compound: OC[C@H]1OC(O)[C@H](O)[C@@H](O)[C@@H]1O (stereo partly drawn) [D-glucose]
activity of glucose dehydrogenase on substrate (glucose dehydrogenase): same activity

Compound: [3H]C1(O)O[C@H](CF)[C@@H](O)[C@H](O)[C@H]1O (stereo partly shown) [[1-^3H]6FDG]
blood radioactivity ([3]; 24 h after i.v. injection): negligible
percentage of 3H radioactivity eluting with water, anion exchange column ([3]; average across tissues, 1 h): 101%
percentage of 3H radioactivity eluting with water, anion exchange column ([3]; average across tissues, 24 h): 95%
percentage of 3H radioactivity eluting with water, anion exchange column ([3]; individual tissues, 1 h): ≥ 90%
percentage of 3H radioactivity eluting with water, cation exchange column [4]: ~100%
percentage of radioactivity eluting as [1-3H]6FDG (HPLC) ([5]; blood, 6 h): > 99%
percentage of radioactivity eluting as 6FDG (HPLC) ([5]; heart, 1 h (lowest tissue)): 90%
percentage of radioactivity eluting as [1-3H]6FDS (HPLC) ([5]; heart, 6 h (highest tissue)): 28%
percentage of radioactivity eluting as 6FDG (HPLC) ([5]; heart, 6 h (lowest tissue)): 69%
percentage of radioactivity eluting as [1-3H]6FDS (HPLC) ([5]; skeletal muscle, 24 h (highest tissue)): 31%
percentage of radioactivity eluting as 6FDG (HPLC) ([5]; skeletal muscle, 24 h (lowest tissue)): 65%

percentage of 18F radioactivity remaining bound to the anion exchange column ([6]; 1 h): 1%
percentage of 18F radioactivity remaining bound to the anion exchange column ([6]; 6 h): 5%
percentage of homogenate 18F radioactivity in the methanol-water layer (extraction) [8]: 95.6 ± 2.6%
Compound: O=C[C@H](O)[C@@H](O)[C@H](O)[C@H](O)C[18F] [[^18F]6FDG, [^18F]6-fluoro-6-deoxy-D-glucose]
urinary excretion of [18F]6FDG [7]: little urinary excretion
